# Assay results reported in ChEMBL document CHEMBL2331355, “Synthesis, structure activity relationship and mode of action of 3-substitutedphenyl-1-(2,2,8,8-tetramethyl-3,4,9,10-tetrahydro-2H,8H-pyrano[2,3-f]chromen-6-yl)-propenones as novel anticancer agents in human leukaemia HL-60 cells” (Eur J Med Chem, 2013).
# Columns and labels:
# Assay type in all cases: functional
# [1] = test system: Caco-2; assay: Growth inhibition of human Caco2 cells at 50 uM after 48 hrs by MTT assay; conditions: Caco-2, 48 h, read-out: GI
# Method in brief: (§1)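 Single-concentration MTT screen at 50 µM over 48 h in 96-well plates. Compounds giving >50% inhibition were rescreened at 30 µM. OD read at 570 nm, reference 620 nm. Result expressed as % growth inhibition versus untreated control. Mitomycin C, adriamycin or 5-fluorouracil used as positive controls. Mean ± SD of three independent experiments.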
# [2] = test system: MDA-MB-435; assay: Growth inhibition of human MDA-MB-435 cells at 50 uM after 48 hrs by MTT assay; conditions: MDA-MB-435, 48 h, read-out: GI; method in brief: as §1
# [3] = test system: MIA PaCa-2; assay: Growth inhibition of human MIAPaCa2 cells at 50 uM after 48 hrs by MTT assay; conditions: MIA PaCa-2, 48 h, read-out: GI; method in brief: as §1
# [4] = test system: ASPC1; assay: Growth inhibition of human AsPC1 cells at 50 uM after 48 hrs by MTT assay; conditions: ASPC1, 48 h, read-out: GI; method in brief: as §1
# [5] = test system: HL-60; assay: Growth inhibition of human HL60 cells at 50 uM after 48 hrs by MTT assay; conditions: HL-60, 48 h, read-out: GI; method in brief: as §1
# [6] = test system: MCF7; assay: Growth inhibition of human MCF7 cells at 50 uM after 48 hrs by MTT assay; conditions: MCF7, 48 h, read-out: GI; method in brief: as §1
# [7] = test system: PC-3; assay: Growth inhibition of human PC3 cells at 50 uM after 48 hrs by MTT assay; conditions: PC-3, 48 h, read-out: GI; method in brief: as §1
SMILES,inhibition of growth at 50 µM [1],inhibition of growth at 50 µM [2],inhibition of growth at 50 µM [3],inhibition of growth at 50 µM [4],inhibition of growth at 50 µM [5],inhibition of growth at 50 µM [6],inhibition of growth at 50 µM [7]
CC1(C)CCc2cc(C(=O)/C=C/c3cccc(Cl)c3)c3c(c2O1)CCC(C)(C)O3,31%,54%,24%,24%,60%,16%,59%
CC1(C)CCc2cc(C(=O)/C=C/c3ccccc3)c3c(c2O1)CCC(C)(C)O3,34%,47%,24%,17%,32%,14%,51%
COc1ccc(OC)c(/C=C/C(=O)c2cc3c(c4c2OC(C)(C)CC4)OC(C)(C)CC3)c1,23%,52%,17%,2%,27%,15%,36%
CC1(C)CCc2cc(C(=O)/C=C/c3ccc(F)cc3)c3c(c2O1)CCC(C)(C)O3,12%,52%,38%,28%,38%,17%,59%
CC1(C)CCc2cc(C(=O)/C=C/c3ccc(Br)cc3)c3c(c2O1)CCC(C)(C)O3,28%,52%,45%,27%,25%,16%,33%
CC1(C)CCc2cc(C(=O)/C=C/c3ccccc3Cl)c3c(c2O1)CCC(C)(C)O3,11%,33%,31%,15%,41%,9%,52%
